ChEMBL document CHEMBL3108762, “Novel pyridazinone inhibitors for vascular adhesion protein-1 (VAP-1): old target-new inhibition mode” (J Med Chem, 2013)
Activity calls are given as the source filed them. No cut-off for these calls is given here.

Legend:
[1] = target: T1, Amine oxidase [copper-containing] 3 (Rattus norvegicus) (UniProt O08590); assay: Inhibition of rat VAP-1
T1 sequence (whole entry): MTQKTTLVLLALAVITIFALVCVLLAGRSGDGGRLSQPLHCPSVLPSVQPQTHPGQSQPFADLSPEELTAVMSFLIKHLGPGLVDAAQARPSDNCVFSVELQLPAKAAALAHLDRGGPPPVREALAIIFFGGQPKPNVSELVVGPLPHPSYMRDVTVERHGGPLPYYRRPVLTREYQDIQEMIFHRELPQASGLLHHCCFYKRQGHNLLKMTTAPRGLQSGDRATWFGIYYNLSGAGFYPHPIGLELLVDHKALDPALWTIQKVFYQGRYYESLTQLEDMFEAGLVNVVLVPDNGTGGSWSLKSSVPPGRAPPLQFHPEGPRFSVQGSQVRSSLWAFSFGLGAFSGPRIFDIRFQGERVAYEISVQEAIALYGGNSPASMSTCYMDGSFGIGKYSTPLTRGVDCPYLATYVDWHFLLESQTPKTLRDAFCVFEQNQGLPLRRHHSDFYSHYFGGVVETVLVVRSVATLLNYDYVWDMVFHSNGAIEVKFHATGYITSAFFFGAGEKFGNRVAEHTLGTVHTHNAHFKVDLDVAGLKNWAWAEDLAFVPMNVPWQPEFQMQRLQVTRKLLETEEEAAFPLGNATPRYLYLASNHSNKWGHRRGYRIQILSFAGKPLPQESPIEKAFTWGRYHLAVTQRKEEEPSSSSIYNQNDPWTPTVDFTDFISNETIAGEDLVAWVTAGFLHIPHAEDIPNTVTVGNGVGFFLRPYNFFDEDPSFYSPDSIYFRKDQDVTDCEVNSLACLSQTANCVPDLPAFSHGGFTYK

[2] = Inhibition of cynomolgus monkey recombinant VAP-1 transfected in CHO cells using 2,4-dichlorophenol/benzylamine as substrate incubated for 30 mins prior to benzylamine addition measured after 1 hr by spectrophotometry; assay type: cell-based, Macaca fascicularis
Summary of the method: (§1)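 Coupled colorimetric H2O2 assay with lysate of CHO cells stably expressing full-length VAP-1 of the listed species, dosed to give 0.6 A490/h. Conditions: 0.2 M potassium phosphate pH 7.6, 1 mM 2,4-dichlorophenol, 500 μM 4-aminoantipyrine, 4 U/ml HRP, inhibitor 1 nM–50 μM. Preincubated 30 min at 37 °C, then 1 mM benzylamine (final) for 1 h at 37 °C; A490 read, background-corrected, percent inhibition versus control, IC50 fitted; mean of two to six experiments ± SE.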

Rattus norvegicus = species: Rattus norvegicus; assay: Inhibition of rat liver MAO using vanillic acid/tyramine as substrate at 100 uM incubated for 30 mins prior to tyramine addition measured after 1 hr by spectrophotometry
Summary of the method: (§2)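 Peroxidase-coupled colorimetric assay as for VAP-1, with 1 mM vanillic acid in place of 2,4-dichlorophenol and 0.5 mM tyramine (final) as substrate. Conditions: 0.2 M potassium phosphate pH 7.6, 500 μM 4-aminoantipyrine, 4 U/ml HRP, 30 min preincubation at 37 °C, then 1 h at 37 °C; A490 read. Enzymes: purified human MAO-A or MAO-B from baculovirus-infected BTI insect cells, or total MAO-A/B extracted from rat liver mitochondria. Single-concentration percent inhibition.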

MAO-A = target: T2, MAO-A (Homo sapiens, UniProt P21397); assay: Inhibition of human recombinant MAO-A expressed in baculovirus infected BTI insect cells using vanillic acid/tyramine as substrate at 20 uM incubated for 30 mins prior to tyramine addition measured after 1 hr by spectrophotometry; conditions: probe tyramine (with vanillic acid); summary of the method: as §2
T2 sequence (P21397 whole entry): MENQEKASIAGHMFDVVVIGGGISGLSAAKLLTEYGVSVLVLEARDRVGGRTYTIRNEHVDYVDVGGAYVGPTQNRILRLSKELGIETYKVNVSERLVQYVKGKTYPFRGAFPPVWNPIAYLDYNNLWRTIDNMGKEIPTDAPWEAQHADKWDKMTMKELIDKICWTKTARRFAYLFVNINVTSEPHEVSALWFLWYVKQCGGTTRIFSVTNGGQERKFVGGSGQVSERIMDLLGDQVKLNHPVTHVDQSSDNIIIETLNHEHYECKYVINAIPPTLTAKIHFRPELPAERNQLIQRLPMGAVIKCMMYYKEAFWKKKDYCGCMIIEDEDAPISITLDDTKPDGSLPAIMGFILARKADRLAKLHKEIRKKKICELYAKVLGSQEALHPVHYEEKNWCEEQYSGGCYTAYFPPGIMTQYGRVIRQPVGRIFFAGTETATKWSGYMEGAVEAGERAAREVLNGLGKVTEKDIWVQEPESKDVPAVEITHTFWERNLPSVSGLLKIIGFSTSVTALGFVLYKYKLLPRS

[3] = target: T3, Amine oxidase [copper-containing] 3 (Homo sapiens, UniProt Q16853); assay: Binding affinity to human recombinant VAP-1 by surface plasmon resonance analysis
T3 sequence (Q16853 whole entry): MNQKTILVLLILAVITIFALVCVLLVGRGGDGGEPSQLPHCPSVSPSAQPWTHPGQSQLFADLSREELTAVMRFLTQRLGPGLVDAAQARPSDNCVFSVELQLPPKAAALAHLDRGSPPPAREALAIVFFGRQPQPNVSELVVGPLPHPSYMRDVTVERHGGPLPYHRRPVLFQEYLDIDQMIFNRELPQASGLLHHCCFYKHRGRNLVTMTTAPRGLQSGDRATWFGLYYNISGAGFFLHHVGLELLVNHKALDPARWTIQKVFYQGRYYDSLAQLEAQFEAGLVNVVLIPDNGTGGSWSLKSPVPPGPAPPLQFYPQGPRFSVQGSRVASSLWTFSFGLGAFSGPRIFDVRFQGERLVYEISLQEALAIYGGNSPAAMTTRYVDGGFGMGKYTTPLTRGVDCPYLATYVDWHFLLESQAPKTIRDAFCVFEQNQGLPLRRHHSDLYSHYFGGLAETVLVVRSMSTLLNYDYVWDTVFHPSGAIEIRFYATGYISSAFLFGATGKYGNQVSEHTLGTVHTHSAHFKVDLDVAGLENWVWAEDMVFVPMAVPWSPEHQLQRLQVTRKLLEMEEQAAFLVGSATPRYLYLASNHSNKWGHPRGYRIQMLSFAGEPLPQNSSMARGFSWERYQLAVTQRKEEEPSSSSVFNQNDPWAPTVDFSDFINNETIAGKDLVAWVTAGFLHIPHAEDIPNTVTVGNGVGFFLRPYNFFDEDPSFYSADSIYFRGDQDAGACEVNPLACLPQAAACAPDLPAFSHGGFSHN
Summary of the method: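 Surface plasmon resonance binding kinetics: recombinant purified VAP-1 amine-coupled to a CM5 chip after preconcentration in 10 mM Na acetate pH 4.4 with 10 μM CuCl2.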

[4] = target: T4, Diamine oxidase [copper-containing] (Sus scrofa) (UniProt Q9TRC7); assay: Inhibition of pig kidney DAO at 100 uM
T4 sequence (whole entry): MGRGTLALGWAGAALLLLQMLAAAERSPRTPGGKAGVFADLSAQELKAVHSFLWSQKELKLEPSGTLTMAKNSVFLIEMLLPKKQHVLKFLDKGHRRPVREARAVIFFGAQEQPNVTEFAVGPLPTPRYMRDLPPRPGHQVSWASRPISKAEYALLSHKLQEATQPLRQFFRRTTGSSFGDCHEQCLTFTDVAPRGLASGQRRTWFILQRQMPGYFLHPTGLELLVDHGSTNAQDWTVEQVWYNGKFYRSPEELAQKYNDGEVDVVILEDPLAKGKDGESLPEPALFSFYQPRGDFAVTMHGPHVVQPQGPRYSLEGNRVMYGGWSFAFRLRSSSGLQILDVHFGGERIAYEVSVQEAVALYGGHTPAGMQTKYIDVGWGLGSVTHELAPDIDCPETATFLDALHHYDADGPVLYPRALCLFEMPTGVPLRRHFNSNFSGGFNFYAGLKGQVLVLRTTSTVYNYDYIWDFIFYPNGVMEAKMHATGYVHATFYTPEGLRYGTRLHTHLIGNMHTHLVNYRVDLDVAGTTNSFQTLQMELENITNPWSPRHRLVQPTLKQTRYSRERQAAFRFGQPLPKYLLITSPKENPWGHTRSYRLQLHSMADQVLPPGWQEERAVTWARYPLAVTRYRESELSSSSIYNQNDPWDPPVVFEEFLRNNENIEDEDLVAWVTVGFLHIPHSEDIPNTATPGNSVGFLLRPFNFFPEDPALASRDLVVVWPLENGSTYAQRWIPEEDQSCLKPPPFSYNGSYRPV

[5] = target: T3, Amine oxidase [copper-containing] 3; assay: Inhibition of human recombinant VAP-1 transfected in CHO cells using 2,4-dichlorophenol/benzylamine as substrate incubated for 30 mins prior to benzylamine addition measured after 1 hr by spectrophotometry; assay type: cell-based; summary of the method: as §1
MAO-B = target: T5, MAO-B (Homo sapiens, UniProt P27338); assay: Inhibition of human recombinant MAO-B expressed in baculovirus infected BTI insect cells using vanillic acid/tyramine as substrate at 20 uM incubated for 30 mins prior to tyramine addition measured after 1 hr by spectrophotometry; conditions: probe tyramine (with vanillic acid); summary of the method: as §2
T5 sequence (P27338 whole entry): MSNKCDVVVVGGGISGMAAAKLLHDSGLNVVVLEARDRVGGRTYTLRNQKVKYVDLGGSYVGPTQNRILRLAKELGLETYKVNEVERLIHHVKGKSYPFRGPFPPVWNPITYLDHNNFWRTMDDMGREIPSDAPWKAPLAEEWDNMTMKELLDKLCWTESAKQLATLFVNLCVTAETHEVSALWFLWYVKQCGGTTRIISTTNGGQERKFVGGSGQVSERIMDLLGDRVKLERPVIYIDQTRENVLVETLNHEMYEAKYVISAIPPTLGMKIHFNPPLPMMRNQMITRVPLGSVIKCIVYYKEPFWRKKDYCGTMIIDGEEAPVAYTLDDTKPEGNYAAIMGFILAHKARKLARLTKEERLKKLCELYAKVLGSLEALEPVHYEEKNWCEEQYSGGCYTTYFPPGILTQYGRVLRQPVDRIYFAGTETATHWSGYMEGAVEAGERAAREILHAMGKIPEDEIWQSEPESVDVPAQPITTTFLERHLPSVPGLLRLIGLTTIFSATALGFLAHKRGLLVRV

Cavia porcellus = species: Cavia porcellus; assay: Inhibition of guinea pig VAP-1
[6] = target: T6, Amine oxidase [copper-containing] 3 (Mus musculus) (UniProt O70423); assay: Inhibition of mouse recombinant VAP-1 transfected in CHO cells using 2,4-dichlorophenol/benzylamine as substrate at 1 nM to 50 uM incubated for 30 mins prior to benzylamine addition measured after 1 hr by spectrophotometry; assay type: cell-based; summary of the method: as §1
T6 sequence (whole entry): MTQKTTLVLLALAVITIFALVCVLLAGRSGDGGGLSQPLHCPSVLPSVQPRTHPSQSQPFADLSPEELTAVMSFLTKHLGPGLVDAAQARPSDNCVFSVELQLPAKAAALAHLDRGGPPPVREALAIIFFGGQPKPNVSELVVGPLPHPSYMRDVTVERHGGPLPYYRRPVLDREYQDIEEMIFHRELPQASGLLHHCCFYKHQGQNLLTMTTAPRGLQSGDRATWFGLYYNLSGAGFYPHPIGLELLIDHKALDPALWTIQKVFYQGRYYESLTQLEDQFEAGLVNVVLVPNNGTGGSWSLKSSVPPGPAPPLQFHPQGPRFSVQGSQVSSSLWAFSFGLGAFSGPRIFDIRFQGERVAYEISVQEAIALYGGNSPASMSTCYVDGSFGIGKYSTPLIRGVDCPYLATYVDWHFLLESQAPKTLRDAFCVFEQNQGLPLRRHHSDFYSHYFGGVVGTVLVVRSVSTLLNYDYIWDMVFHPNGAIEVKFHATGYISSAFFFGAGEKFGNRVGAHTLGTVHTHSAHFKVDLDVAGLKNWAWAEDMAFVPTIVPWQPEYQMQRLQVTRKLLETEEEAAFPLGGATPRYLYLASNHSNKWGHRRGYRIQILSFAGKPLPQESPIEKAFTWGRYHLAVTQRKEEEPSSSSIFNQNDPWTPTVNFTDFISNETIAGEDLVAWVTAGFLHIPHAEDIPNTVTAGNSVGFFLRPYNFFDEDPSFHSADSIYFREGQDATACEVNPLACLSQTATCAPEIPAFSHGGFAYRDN

Cricetinae = assay: Inhibition of hamster VAP-1
[7] = target: T4, Diamine oxidase [copper-containing] (Sus scrofa); assay: Inhibition of pig kidney DAO at 50 uM

Row | SMILES | inhibition [1] | IC50 [2] [nM] | inhibition (Rattus norvegicus) [%] | inhibition at 1 h, 20 µM (MAO-A) [%] | Kd [3] [nM] | inhibition [4] [%] | IC50 [5] [nM] | inhibition at 1 h, 20 µM (MAO-B) [%] | inhibition (Cavia porcellus) | inhibition [6] [%] | inhibition (Cricetinae) | inhibition [7] [%]
1 | O=c1cc(NC2CCCCC2)c(-c2nc[nH]n2)nn1-c1ccccc1 | inactive | 130 | 3 | 4 | 170 | 40 | 71 | 13 | inactive | 24 | inactive | 
2 | CC(C)Nc1cc(=O)n(-c2ccccc2)nc1-c1nc[nH]n1 | inactive | 250 | 8 |  | 200 | 30 | 290 |  | inactive | 10 | inactive | 
3 | CN1CCN(c2ccc(Nc3cc(=O)n(-c4ccc(Cl)cc4)nc3-c3nc[nH]n3)cc2)CC1 | inactive | 26 | 18 | 3 |  |  | 20 | 1 | inactive | 23 | inactive | 36
